Measurements as given in paper PMC10848874 (Bioorganic & medicinal chemistry, 2023).
“Also recorded” adds a separate entry of the source.

Tests used:
[1] = tested on: purified bovine brain tubulin; assay: Inhibition of tubulin polymerization; assay type: biochemical; details: oxetane analogues compared with their ketone counterparts
Method in brief: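 Bovine brain tubulin at 1 mg/mL (10 μM) in 0.8 M monosodium glutamate (pH 6.6) with 4% (v/v) DMSO and varied test compound concentrations, preincubated 15 min at 30 °C without GTP. The mix was chilled to 0 °C, then GTP added (0.1 mM final), and warmed to 30 °C over about 30 s.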

PANC-1 cells = assay: Wound healing; assay type: cell-based, human; details: for Scratch gap closure: PANC-1 cells, 37 °C, 5% CO2; for PANC-1 cell migration in wound healing assay (in words): 0.5 and 1 μM
Method in brief: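 PANC-1 cells in DMEM with 10% heat-inactivated FBS and 30 μg/mL gentamicin were seeded at about 1 × 10⁵ cells per well in 6-well plates and grown to 70–80% confluency. Each well was scratched with a sterile pipette tip, then medium and detached cells were removed. Duplicate wells received 0.5 or 1 μM test compound or control (final DMSO ≤0.2%). Closure was imaged by automated microscopy (4X) for 48 h.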

Row | Compound | Inhibition of tubulin polymerization (in words) [1] | Scratch gap closure (PANC-1 cells; 0.5 μM compound) | Scratch gap closure (PANC-1 cells; 1 μM compound) | PANC-1 cell migration in wound healing assay (in words) (PANC-1 cells)
1 | COc1cc(C2(c3c(-c4ccccc4)[nH]c4cc(Br)ccc34)COC2)cc(OC)c1OC [Compound 5c, 6-Bromo-2-phenyl-3-(3-(3,4,5-trimethoxyphenyl)oxetan-3-yl)-1H-indole] | at most weakly active as inhibitors of tubulin polymerization; also recorded: no significant tubulin assembly inhibition activity | gap is not completely closed after 40 h | gap remains open after 40 h | inhibited PANC-1 cell migration
2 | COc1cc(C2(c3c(-c4ccccc4)[nH]c4c(OC)cccc34)COC2)cc(OC)c1OC [Compound 5h, 7-Methoxy-2-phenyl-3-(3-(3,4,5-trimethoxyphenyl)oxetan-3-yl)-1H-indole] | at most weakly active as inhibitors of tubulin polymerization; also recorded: no significant tubulin assembly inhibition activity | gap is not closed after 48 h | gap remains open after 48 h | inhibited PANC-1 cell migration
3 | COc1cc(C2(c3c(-c4ccccc4)[nH]c4cc(Cl)ccc34)COC2)cc(OC)c1OC [Compound 5k, 6-Chloro-2-phenyl-3-(3-(3,4,5-trimethoxyphenyl)oxetan-3-yl)-1H-indole] | at most weakly active as inhibitors of tubulin polymerization; also recorded: no significant tubulin assembly inhibition activity | – | – | –
4 | COc1ccc2[nH]c(-c3ccccc3)c(C3(c4cc(OC)c(OC)c(OC)c4)COC3)c2c1 [Compound 5l, 5-Methoxy-2-phenyl-3-(3-(3,4,5-trimethoxyphenyl)oxetan-3-yl)-1H-indole] | at most weakly active as inhibitors of tubulin polymerization; also recorded: no significant tubulin assembly inhibition activity | – | – | –
5 | COc1ccc2c(C3(c4cc(OC)c(OC)c(OC)c4)COC3)c(-c3ccc(OC)c(O)c3)[nH]c2c1 [Compound 5m, 2-Methoxy-5-(6-methoxy-3-(3-(3,4,5-trimethoxyphenyl)oxetan-3-yl)-1H-indol-2-yl)phenol] | at most weakly active as inhibitors of tubulin polymerization; also recorded: no significant tubulin assembly inhibition activity | – | – | –
